Measurements published in paper PMC4819167 (Biochemistry, 2016).

Experiments:
HSV-1 = settings: at noncytotoxic concentrations; cited from earlier work
HSV-2 = settings: at noncytotoxic concentrations; cited from earlier work
pUL15C [1] = molecular target: T1, pUL15C (Human herpesvirus 1, UniProt P04295); test: Michaelis-Menten kinetic analysis with the dual-probe fluorescence assay; assay type: biochemical, herpes simplex virus
pUL15C [2] = molecular target: T1, pUL15C; test: Yonetani-Theorell analysis of pUL15C nuclease inhibition; assay type: biochemical; settings: compound 21 0-0.4 μM, raltegravir 0-2.0 μM, substrate 250 nM
pUL15C [3] = molecular target: T1, pUL15C; test: Dual-probe fluorescence assay of pUL15C nuclease activity; assay type: biochemical
DNase I = DNase I (Bos taurus, UniProt P00639); test: DNase I cleavage of substrate 21D/33D; assay type: biochemical; settings: 1 mM Mn2+, 20 μM compound
Lys700Ala pUL15C = Lys700Ala pUL15C (Human herpesvirus 1, UniProt P04295, K700A); test: Differential scanning fluorimetry; assay type: binding, herpes simplex virus; settings: DSF, 20 μM β-thujaplicinol
pUL15C [4] = molecular target: T1, pUL15C; test: pUL15C nuclease activity on supercoiled plasmid, agarose gel electrophoresis; assay type: biochemical, herpes simplex virus
pUL15C [5] = molecular target: T1, pUL15C; test: Differential scanning fluorimetry; assay type: binding; settings: wild-type pUL15C, DSF
Procedure, shortened: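 Binding read by thermal shift: test compound added from a 1 mM DMSO stock to 1.6 µM pUL15C in 20 mM HEPES (pH 7.5), 10 mM MgCl₂, 100 mM NaCl and SYPRO Orange (1:2000). Heated 30 to 80 °C in 0.2 °C steps. Fluorescence was read at ex 483 / em 568 nm, ΔTm was derived from melt curves, and runs were in duplicate.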

Chain of DNase I (P00639 23-282): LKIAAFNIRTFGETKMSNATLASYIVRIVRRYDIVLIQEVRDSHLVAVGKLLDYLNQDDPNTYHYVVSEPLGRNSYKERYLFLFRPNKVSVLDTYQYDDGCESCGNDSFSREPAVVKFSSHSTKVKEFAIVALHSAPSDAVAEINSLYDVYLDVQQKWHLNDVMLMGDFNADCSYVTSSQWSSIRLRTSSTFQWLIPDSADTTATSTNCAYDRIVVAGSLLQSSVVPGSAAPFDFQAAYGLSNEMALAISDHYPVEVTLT

| Compound | replication of wild-type and ACV-resistant HSV-1 (HSV-1) | replication of wild-type and ACV-resistant HSV-2 (HSV-2) | IC50 (pUL15C [3]) | decrease of the Tm of pUL15C (destabilizing effect) (pUL15C [5]) | further results |
| --- | --- | --- | --- | --- | --- |
| manicol | suppress replication | suppress replication |  |  |  |
| Cc1nnc(C(=O)NC(C)(C)c2nc(C(=O)NCc3ccc(F)cc3)c(O)c(=O)n2C)o1 [raltegravir] |  |  | 390 ± 50 nM |  | Ki (pUL15C [1]): 1000 ± 100 nM; mode of pUL15C inhibition (pUL15C [1]; Lineweaver-Burke plot): noncompetitively inhibits; binding-site overlap of compound 21 and raltegravir (Yonetani-Theorell plot) (pUL15C [2]): mutually exclusive |
| CC(C)c1ccc(O)c(=O)c(O)c1 [β-thujaplicinol] | suppress replication | suppress replication |  |  | inhibition of DNase I cleavage of substrate 21D/33D (DNase I): insensitive to inhibition; increase of Tm of the Lys700Ala mutant (Lys700Ala pUL15C): 4.30 °C; IC50 (pUL15C [4]): 2000 nM |
| CCN1C[C@H](C)n2c(c(O)c3c(=O)n(Cc4ccc(F)c(Cl)c4)nc(C(=O)NC)c32)C1=O [MK2048] |  |  |  | ~0.5 °C | IC50 (pUL15C [3]; read-out: IC50, pUL15C nuclease activity, dual-probe fluorescence assay, 0.3 μM pUL15C, 250 nM DNA duplex, 1 mM MnCl2, 37 °C, triplicate): > 10000 nM |
| C[C@@H]1CCO[C@H]2Cn3cc(C(=O)NCc4ccc(F)cc4F)c(=O)c(O)c3C(=O)N12 [dolutegravir] |  |  | 1100 ± 90 nM |  |  |
| COc1cc2c(cc1Cc1cccc(Cl)c1F)c(=O)c(C(=O)O)cn2[C@H](CO)C(C)C [elvitegravir] |  |  | > 10000 nM | ~0.5 °C |  |
